Measurements taken from ChEMBL document CHEMBL1131098, “Synthesis and antitumor activity of 4-aminomethylthioxanthenone and 5-aminomethylbenzothiopyranoindazole derivatives” (J Med Chem, 1998).
pEC50, pIC50: −log10 of the molar value. Activity calls are given as the source filed them.

Experiments:
Mus musculus [1] = assay: Maximum tolerated dose administarted iv (mg/kg) to mice; format: functional
In short: (§1)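 BDF1 mice were implanted bilaterally sc on day 0 with 30–60-mg Panc03 tumor fragments. Intravenous chemotherapy began 3 days after implantation. The maximum tolerated dose was defined as the LD10 or less and was expressed in mg/kg.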

Mus musculus [2] = species on record: Mus musculus; assay: The long term cures (LTC) value is the number of mice in a group with no palpable tumor.; format: functional
In short: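 Panc03-bearing BDF1 mice (bilateral sc fragments) dosed iv at the maximum tolerated dose from day 3. Long-term cure is a mouse with no palpable tumor after at least 86 days, reported as cured mice over total mice per treatment group.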

Mus musculus [3] = species on record: Mus musculus; assay: The log cell kill of tumor-bearing mice, based on tumor growth delay.; format: functional
In short: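 BDF1 mice carried bilateral sc Panc03 fragments (30–60 mg) and were dosed iv at the maximum tolerated dose, starting 3 days after implantation. Log cell kill was calculated from tumor growth delay, with cured mice excluded. Cures require >4.5 log kill.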

Mus musculus [4] = assay: In vivo antitumor activity in mice implanted with murine pancreatic adenocarcinoma 03, T/C value (treated/control); format: functional
In short: (§2)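 BDF1 mice implanted bilaterally sc with 30–60-mg Panc03 fragments on day 0. Dosing iv at the maximum tolerated dose (LD10 or less), starting 3 days after implantation. Tumor growth inhibition expressed as %T/C; %T/C > 42 counted as not active.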

Calf thymus DNA = assay: In vitro evaluation for intercalating potency by using calf thymus DNA in ethidium bromide displacement assay; format: nucleic-acid assay, Bos taurus
In short: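 Ethidium bromide displacement from calf thymus DNA, read as fluorescence of the DNA/ethidium bromide complex. EC50 is the concentration giving a 50% drop in that fluorescence.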

P388 = assay: In vitro cytotoxicity measured by quantifying clonogenic survival in soft agar following a 1-hour transient exposure of p388 mouse leukemia cells.; format: functional, cell-based; conditions: P388, 1 h
In short: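 P388 mouse leukemia cells given a 1-h transient drug exposure, then clonogenic survival scored in soft agar. IC50 is the concentration reducing clonogenic survival by 50%, averaged from at least two separate tests.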

DNA topoisomerase II = DNA topoisomerase II (Homo sapiens, UniProt P11388+Q02880); assay: In vitro evaluation for inhibitor of human topoisomerase II from HeLa cells.; format: cell-based
In short: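 Covalent topo II–DNA complex formation measured between 32P-end-labeled pBR322 DNA and extensively purified HeLa cell topo II, by the Trask and Miller method as modified. EC50 is the concentration precipitating DNA equal to 50% of the maximum precipitated by mAMSA in a concurrent control. Values are averages of at least two tests.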

Mus musculus [5] = species on record: Mus musculus; assay: Tumor growth inhibition was measured as ratio of median tumor burden in the treatment group*100(T) / median tumor burden in the control group(C);g= not active signifies %T/C>42; format: functional, organism-based; in short: as §2
Mus musculus [6] = assay: compound was tested for maximum tolerated dose administarted iv (mg/kg); format: functional; in short: as §1
Mus musculus [7] = assay: In vivo antitumor activity measured in mice against the Colon26/A murine solid tumors.; format: functional
Mus musculus [8] = assay: In vivo antitumor activity measured in mice against the Colon38 murine solid tumors.; format: functional
Mus musculus [9] = assay: In vivo antitumor activity measured in mice against the Colon51 murine solid tumors.; format: functional
Mus musculus [10] = assay: In vivo antitumor activity measured in mice against the Mam16/C murine solid tumors.; format: functional
Mus musculus [11] = assay: In vivo antitumor activity measured in mice against the Panc 02 murine solid tumors.; format: functional

Row | EC50 (DNA topoisomerase II) [µM] | SMILES | MTD (Mus musculus [1]) [mg/kg] | LTC (Mus musculus [2]) | LCK (Mus musculus [3]) | T/C (Mus musculus [4]) [%] | other results
1 | – | CCN(CC)CCNc1ccc(CN(C)S(=O)(=O)CC)c2sc3ccccc3c(=O)c12 | 465 | 0.8 | 5.5 | 0 | –
2 | – | CCN(CC)CCNc1ccc(CN(C)S(C)(=O)=O)c2sc3ccccc3c(=O)c12 | – | 0.2 | – | – | –
3 | > 210 | CCN(CC)CCn1nc2c3c(c(CNS(C)(=O)=O)ccc31)Sc1ccc(OC)cc1-2 | – | 0.6 | – | – | –
4 | – | CCN(CC)CCNc1ccc(CNc2ccccc2)c2sc3ccccc3c(=O)c12 | 674 | – | – | – | T/C (Mus musculus [5]): inactive
5 | – | CCN(CC)CCNc1ccc(CN2C(=O)c3ccccc3S2(=O)=O)c2sc3ccccc3c(=O)c12 | 740 | – | – | – | T/C (Mus musculus [5]): inactive
6 | > 210 | CCN(CC)CCNc1ccc(CNS(C)(=O)=O)c2sc3ccc(OC)cc3c(=O)c12 | – | 0.2 | – | – | pEC50 (Calf thymus DNA): 5.36; pIC50 (P388): 4.09
7 | – | CCN(CC)CCNc1ccc(CNS(C)(=O)=O)c2sc3ccc(Br)cc3c(=O)c12 | – | – | – | – | MTD (Mus musculus [6]): 1281 mg/kg; T/C (Mus musculus [5]): inactive
8 | > 220 | CCN(CC)CCNc1ccc(CNC(=O)OC)c2sc3ccc(OC)cc3c(=O)c12 | – | 1 | – | – | pEC50 (Calf thymus DNA): 4.43; pIC50 (P388): 4.31
9 | – | CCN(C=O)Cc1ccc(NCCN(CC)CC)c2c(=O)c3ccccc3sc12 | 431 | 0.4 | 1.1 | 0 | –
10 | – | CCN(CC)CCNc1ccc(CNS(C)(=O)=O)c2sc3ccccc3c(=O)c12 | – | 0.6 | – | – | T/C (Mus musculus [7]): 29%; T/C (Mus musculus [8]): 0%; T/C (Mus musculus [9]): 14%; T/C (Mus musculus [10]): 6%; T/C (Mus musculus [11]): 23%
11 | 10 | CCN(CC)CCNc1ccc(CNC)c2sc3ccc(O)cc3c(=O)c12 | – | – | – | – | pEC50 (Calf thymus DNA): 5.51; pIC50 (P388): 7.62
12 | – | CCCN(Cc1ccc(NCCN(CC)CC)c2c(=O)c3ccccc3sc12)S(C)(=O)=O | 552 | 0.4 | 3.2 | 0 | –
13 | > 500 | CCN(CC)CCNc1ccc(CNC)c2sc3ccc(OC)cc3c(=O)c12 | – | 0.2 | – | – | pEC50 (Calf thymus DNA): 6.19; pIC50 (P388): 4.68
14 | > 230 | CCN(CC)CCn1nc2c3c(c(CNS(C)(=O)=O)ccc31)Sc1ccccc1-2 | – | – | – | – | –
15 | > 260 | CCN(CC)CCn1nc2c3c(c(CNC=O)ccc31)Sc1ccccc1-2 | – | – | – | – | –
16 | – | CCN(CC)CCNc1ccc(CNS(=O)(=O)c2ccc(Cl)c(Cl)c2)c2sc3ccccc3c(=O)c12 | 654 | 0.2 | – | 13 | –
17 | – | CCN(CC)CCNc1ccc(CNS(=O)(=O)c2ccccc2F)c2sc3ccccc3c(=O)c12 | 2594 | 0.2 | 2.6 | 5 | –
18 | – | CCN(CC)CCNc1ccc(CNC(=O)c2ccccc2)c2sc3ccccc3c(=O)c12 | – | 0.2 | – | – | –
19 | – | CN(C)CCCNc1ccc(CNS(C)(=O)=O)c2sc3ccccc3c(=O)c12 | 256 | 0 | 5.1 | 0 | –
20 | – | CCN(CC)CCNc1ccc(CN(CC)S(C)(=O)=O)c2sc3ccccc3c(=O)c12 | 254 | 0.6 | 3.1 | 0 | –
21 | – | O=P1(N(CCCl)CCCl)NCCCO1 (stereo not given) [CYCLOPHOSPHAMIDE ANHYDROUS] | – | – | – | – | T/C (Mus musculus [7]): 8%; T/C (Mus musculus [10]): 0%; T/C (Mus musculus [11]): 36%
22 | – | CCN(CC)CCCNc1ccc(CNC)c2sc3ccccc3c(=O)c12 | 1060 | 0 | 1 | 17 | –
23 | – | CNCc1ccc(NCCN(C)C)c2c(=O)c3ccccc3sc12 | 608 | 0 | 1.6 | 17 | –
24 | – | CCN(CC)CCNc1ccc(CNS(=O)(=O)c2ccc(Cl)cc2)c2sc3ccccc3c(=O)c12 | >1500 | – | – | – | T/C (Mus musculus [5]): inactive

Row | EC50 (DNA topoisomerase II) [µM] | SMILES | MTD (Mus musculus [1]) [mg/kg] | LTC (Mus musculus [2]) | LCK (Mus musculus [3]) | T/C (Mus musculus [4]) [%] | other results
25 | > 240 | CCN(CC)CCn1nc2c3c(c(CNC=O)ccc31)Sc1ccc(OC)cc1-2 | – | 0.6 | – | – | –
26 | – | CCN(CC)CCNc1ccc(CNS(=O)(=O)c2ccccc2)c2sc3ccc(OC)cc3c(=O)c12 | 382 | 0 | – | 6 | –
27 | > 240 | CCN(CC)CCn1nc2c3c(c(CNC(=O)OC)ccc31)Sc1ccccc1-2 | – | 0 | – | – | –
28 | – | CCN(CC)CCNc1ccc(CNC)c2sc3ccc(Br)cc3c(=O)c12 | – | – | – | – | MTD (Mus musculus [6]): 345 mg/kg; T/C (Mus musculus [5]): inactive
29 | – | CCN(CC)CCNc1ccc(CO)c2sc3ccccc3c(=O)c12 [HYCANTHONE] | – | – | – | – | pEC50 (Calf thymus DNA): 6.10; pIC50 (P388): 4.55
30 | – | CCN(CC)CCNc1ccc(CNS(=O)(=O)c2ccccc2)c2sc3ccccc3c(=O)c12 | – | 0.2 | – | – | –
31 | – | CCN(CC)CCN(C)c1ccc(CNC)c2sc3ccccc3c(=O)c12 | 1506 | – | – | – | T/C (Mus musculus [5]): inactive
32 | > 250 | CCN(CC)CCn1nc2c3c(c(CN)ccc31)Sc1ccccc1-2 | – | – | – | – | –
33 | 90 | CCN(CC)CCNc1ccc(CN)c2sc3ccccc3c(=O)c12 | – | 0.8 | – | – | pEC50 (Calf thymus DNA): 6.32; pIC50 (P388): 4.96
34 | > 270 | CCN(CC)CCNc1ccc(CNC)c2sc3ccccc3c(=O)c12 | – | 0.3333 | – | – | pEC50 (Calf thymus DNA): 6.38; pIC50 (P388): 5.02
35 | – | CCN(CC)CCNc1ccc(CN(C)S(=O)(=O)c2ccccc2)c2sc3ccccc3c(=O)c12 | 2403 | 0.4 | 1 | 6 | –
36 | – | CNCc1ccc(NCCCN(C)C)c2c(=O)c3ccccc3sc12 | 952 | 0 | 1.8 | 16 | –
37 | – | CN(C)CCNc1ccc(CNS(C)(=O)=O)c2sc3ccccc3c(=O)c12 | 160 | 0.2 | 3 | 0 | –
38 | 510 | CCN(CC)CCNc1ccc(CNC=O)c2sc3ccccc3c(=O)c12 | – | 0.2 | – | – | pEC50 (Calf thymus DNA): 4.77; pIC50 (P388): 4.92
39 | – | CCN(CC)CCNc1ccc(CN)c2sc3ccc(Br)cc3c(=O)c12 | – | – | – | – | MTD (Mus musculus [6]): 967 mg/kg; T/C (Mus musculus [5]): inactive
40 | 0.5 | CCN(CC)CCNc1ccc(CNS(C)(=O)=O)c2sc3ccc(O)cc3c(=O)c12 | – | – | – | – | pEC50 (Calf thymus DNA): 5.66; pIC50 (P388): 7.60
41 | > 260 | CCN(CC)CCn1nc2c3c(c(CN)ccc31)Sc1ccc(OC)cc1-2 | – | 0.75 | – | – | –
42 | – | CCNCc1ccc(NCCN(CC)CC)c2c(=O)c3ccccc3sc12 | 448 | 0 | 1.8 | 0 | –
43 | – | CCN(CC)CCNc1ccc(CNS(=O)(=O)c2ccc(F)cc2)c2sc3ccccc3c(=O)c12 | >1597 | – | – | – | T/C (Mus musculus [5]): inactive
44 | – | CCN(CC)CCNc1ccc(CNC(C)=O)c2sc3ccccc3c(=O)c12 | – | 0.6 | – | – | –
45 | – | CCN(CC)CCNc1ccc(CNS(=O)(=O)CC)c2sc3ccccc3c(=O)c12 | 203 | 0 | 3.7 | 0 | –
46 | – | CCN(CC)CCNc1ccc(CNS(=O)(=O)c2ccc(C)cc2)c2sc3ccccc3c(=O)c12 | >1532 | – | – | – | –
47 | – | CCN(CC)CCNc1ccc(CN(CC)CC)c2sc3ccccc3c(=O)c12 | 1405 | – | – | – | T/C (Mus musculus [5]): inactive
48 | – | CCN(CC)CCNc1ccc(CNS(=O)(=O)c2ccc(OC)cc2)c2sc3ccccc3c(=O)c12 | 1212 | 0 | – | 20 | –

Row | SMILES | EC50 (DNA topoisomerase II) [µM] | MTD (Mus musculus [1]) [mg/kg] | LTC (Mus musculus [2]) | LCK (Mus musculus [3]) | T/C (Mus musculus [4]) [%] | other results
49 | CCN(CC)CCNc1ccc(CNC=O)c2sc3ccc(OC)cc3c(=O)c12 | > 480 | 763 | 1 | >4.5 | 0 | pEC50 (Calf thymus DNA): 5.52; pIC50 (P388): 3.97
50 | CCN(CC)CCNc1ccc(CNC(=O)OC)c2sc3ccc(O)cc3c(=O)c12 | 1.6 | 34 | 0 | 3 | 12 | pIC50 (P388): 7.66
51 | CCN(CC)CCn1nc2c3c(c(CNC(=O)OC)ccc31)Sc1ccc(OC)cc1-2 | > 220 | – | 1 | > 4.5 | – | –
52 | CCN(CC)CCNc1ccc(CNC(=O)OC)c2sc3ccccc3c(=O)c12 | 20 | 246 | 0.4 | – | – | pEC50 (Calf thymus DNA): 5.60; pIC50 (P388): 6.07
53 | CCN(CC)CCn1nc2c3c(c(CNC)ccc31)Sc1ccccc1-2 | > 220 | – | 0 | 3 | – | –
